Test [1] in a line: Inhibition of 6-His tagged recombinant c-Myc353-437 gene binding to Max(S) protein assessed as disruption of heterodimer formation by circular dichroism assay. An outline of the steps: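 Circular dichroism on equimolar c-Myc and Max (1.5 µM each), with helical content read as ellipticity at 222 nm. Compounds were screened at 200 µM (average of three independent trials), then titrated over a concentration range. The fitted Kcomp was multiplied by the independently determined c-Myc–Max dissociation constant to estimate affinity for c-Myc monomer. Triplicate.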
On the technique in general: CD spectra are sensitive to the conformation of chiral molecules.

In a further test the test system is HL-60. Nature of the test: Cytotoxicity against human HL60 cells by MTS assay. The format is functional, cell-based. In a few lines:
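HL60 cell growth dose-response profiles; IC50 calculated from the profile on day 5 after compound addition.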

The nature of test [2]: Cytotoxicity against rat c-Myc knockout KO-HMG cells overexpressing HMGA1b by MTS assay. The format is cell-based.

Molecules are shown by their SMILES. Active and inactive are the calls of the source. The calls are words filed in the database; no cut-off is given here. Some results are limits rather than exact numbers.

As usually defined, the IC50 is the concentration that inhibits the measured activity by half.

For `CC(C)c1ccc(/C=C2\SC(=S)NC2=O)cc1`, the IC50 in test [1] amounted to 38 µM.

For the compound `Cc1ccc(C)c(OCN2Cc3ccccc3C2C=O)c1` (stereo not drawn), the IC50 is 15 µM with HL-60 and greater than 35 µM in test [2].

Consider `O=C1NC(=S)S/C1=C\c1ccc(Cl)cc1`, for which the IC50 in test [1] came out at 41 µM.

For `CCCCOC(=O)CCN1C(=O)/C(=C/c2ccc(CC)cc2)SC1=S`, the IC50 in test [1] was 10 µM.

With `CCCN1C(=O)/C(=C/c2ccc(CC)cc2)SC1=S`, in test [1], the IC50 was found to be 4.6 µM.

Turning to `CCc1ccc(OCC(=O)Nc2ccc(C)cc2Br)cc1`, the results for the IC50 (in the test with HL-60; in test [2]) were 23 µM and greater than 55 µM, respectively.

For `CN(C)c1ccc(/C=C2\SC(=S)NC2=O)cc1`, the outcome in test [1] was inactive.

Consider `O=C1NC(=S)S/C1=C\c1ccc(O)cc1`, for which the result in test [1] was inactive.

Consider `O=C1NC(=S)S/C1=C\c1ccc(O)c(O)c1`, for which the IC50 in test [1] stood at 23 µM.

For the compound `CCc1ccc(/C=C2\SC(=S)NC2=O)cc1`, the 50% inhibitory concentration (IC50) was found to be 49 µM in test [1] and 35 µM with HL-60.

The values are drawn from ChEMBL document CHEMBL1140921, “Discovery of novel Myc-Max heterodimer disruptors with a three-dimensional pharmacophore model” (J Med Chem, 2009).
